# Assay results collected from several papers.
# KIT D816V: Mast/stem cell growth factor receptor Kit (KIT, Homo sapiens, UniProt P10721, D816V)
# KIT V559D: Mast/stem cell growth factor receptor Kit (KIT, Homo sapiens, UniProt P10721, V559D)
# KIT V559D/V654A: Mast/stem cell growth factor receptor Kit (KIT, Homo sapiens, UniProt P10721, V559D/V654A)
# KIT autoinhibited: Mast/stem cell growth factor receptor Kit, autoinhibited (KIT, Homo sapiens, UniProt P10721)
# KIT L576P: Mast/stem cell growth factor receptor Kit (KIT, Homo sapiens, UniProt P10721, L576P)
# KIT T670I/V559D: Mast/stem cell growth factor receptor Kit (KIT, Homo sapiens, UniProt P10721, T670I/V559D)
SMILES,target,observed,technique,concentration,remaining binding [%]
CN(C)c1ncc(F)c(-c2cnn3ncccc23)n1,KIT D816V,binding,,1 µM,91
CO[C@H]1CC[C@H](CNc2ccc(S(=O)(=O)NC(=O)c3ccc(N4CCN(CC5=C(c6ccc(Cl)cc6)CC(C)(C)CC5)CC4)cc3Oc3cnc4[nH]ccc4c3)cc2[N+](=O)[O-])CC1,KIT D816V,cell-free assay,competition with immobilised ligand,1 µM,100
CN(C)c1nccc(-c2cnn3ncccc23)n1,KIT V559D,binding,,1 µM,100
C=CC(=O)N1CCC(C(=O)NCC(=O)N2CCN(c3nc(-c4cnc(N)nc4C(F)F)nc(N4CCOCC4)n3)CC2)CC1,KIT V559D/V654A,binding,competition with immobilised ligand,1 µM,100
O=C(NCCCN1CCOCC1)c1ccc(Nc2nccc(-c3cc4ccccc4s3)n2)cc1,KIT autoinhibited,binding,competition with immobilised ligand,1 µM,76
O=C(O)[C@@H]1[C@@H](Cn2nnc3ccccc3c2=O)CC[C@H]1C(=O)c1ccc(OCCC2CCOCC2)cc1,"Mast/stem cell growth factor receptor Kit (KIT, Homo sapiens, UniProt P10721, D816H)",cell-free assay,competition with immobilised ligand,1 µM,68
O=C(Nc1c[nH]nc1C(=O)NC1CCNCC1)c1cc(F)cc(F)c1,KIT L576P,binding,competition with immobilised ligand,1 µM,100
C[C@@H]1CCN(c2nccc(-c3cnn4ncccc34)n2)C1,KIT T670I/V559D,binding,,1 µM,100
Nc1ncc2c(n1)-c1c([nH]c3ccc(C#CC4CC4)cc13)CCCC2,"Mast/stem cell growth factor receptor Kit (KIT, Homo sapiens, UniProt P10721)",binding,competition with immobilised ligand,1 µM,95
CN(CCCC(F)(F)F)c1nccc(-c2cnn3ncccc23)n1,KIT D816V,binding,,1 µM,88
CN1CCN(c2ccc(Nc3nccc(-c4ccccc4)n3)cc2C(F)(F)F)CC1,"Mast/stem cell growth factor receptor Kit (KIT, Homo sapiens, UniProt P10721, A829P)",binding,,10 µM,20
COc1cc(-c2cn(C3CCc4ccccc4N(CC(F)(F)F)C3=O)nn2)ccc1-n1ccc(C)n1 (stereo not shown),KIT L576P,cell-free assay,competition with immobilised ligand,1 µM,62
COc1cnc(Nc2cccc(S(N)(=O)=O)c2)nc1N1CCN(c2ccccc2)CC1,KIT D816V,binding,competition with immobilised ligand,1 µM,92
F[C@@H]1CCN(c2nccc(-c3cnn4ncccc34)n2)C1,KIT autoinhibited,binding,,1 µM,100
CNC(=O)Nc1ccc2c(c1)[C@@]1(CC2)OC(=O)N(CC(=O)N(Cc2ccc(F)cc2)[C@@H](C)C(F)(F)F)C1=O,KIT V559D,cell-free assay,competition with immobilised ligand,1 µM,100
c1cnn2ncc(-c3ccnc(N4CCC45COC5)n3)c2c1,KIT L576P,binding,,1 µM,70
CN([C@@H]1CCc2c(CC(=O)O)c3ccccc3n2C1)S(=O)(=O)c1ccc(F)cc1,KIT T670I/V559D,cell-free assay,competition with immobilised ligand,1 µM,100
Cc1cnc(Nc2ccc(C(=O)N3CCC(N4CCCC4)CC3)cc2)nc1-c1cc2ccccc2s1,KIT V559D/V654A,binding,competition with immobilised ligand,1 µM,29
C[C@@H](c1cccc(C#N)c1)n1cc(Cl)cc(C(N)=O)c1=N,KIT V559D,cell-free assay,competition with immobilised ligand,1 µM,93
O=C(c1ccc(Nc2nccc(-c3cc4ccccc4s3)n2)cc1)N1CCC(N2CCCC2)CC1,KIT V559D/V654A,binding,competition with immobilised ligand,1 µM,63
O=C(NS(=O)(=O)c1ccc(NCC2CCOCC2)c([N+](=O)[O-])c1)c1ccc(N2CCN(Cc3ccc(C(F)(F)F)cc3-c3ccc(Cl)cc3)CC2)cc1Oc1cnc2[nH]ccc2c1,KIT autoinhibited,cell-free assay,competition with immobilised ligand,1 µM,100
N[C@@H]1CCN(c2nccc(-c3cnn4ncccc34)n2)C1,KIT D816V,binding,,1 µM,100
